Test results as given in ChEMBL document CHEMBL1212834, “Pyrido[2,3-b]pyrazines, discovery of TRPV1 antagonists with reduced potential for the formation of reactive metabolites” (Bioorg Med Chem Lett, 2010).
pIC50: −log10 of the molar value. The source made the active and inactive calls. The rule behind the calls is not given here.

What was measured:
[1] = Plasma concentration in rat complete Freund's adjuvant-induced inflammation model at 1 mg/kg, po QD for 3 consecutive days measured at 2 hrs post dose on day 1; type: ADME, organism-based; parameters: dose 1 mg/kg, route oral
Procedure, shortened: (§1)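 CFA (200 µL) injected intraplantar into left hind paw; next day rats dosed orally once daily for three consecutive days (1, 3 or 10 mg/kg, suspension in 0.5% methocel). Separate cohort: plasma sampled each day 2 h after dosing.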

Rattus norvegicus [2] = assay: Antiinflammatory activity in Sprague-Dawley rat assessed as inhibition of carrageenan-induced thermal hyperalgesia at 1 mg/kg, po administered 3.5 hrs after carrageenan challenge measured after 5 hrs; type: functional
Procedure, shortened: (§2)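 Rat carrageenan-induced thermal hyperalgesia. Dosed orally as a suspension in 0.5% methocel; % inhibition reported at each dose.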

Rattus norvegicus [3] = assay: Antiinflammatory activity in Sprague-Dawley rat assessed as inhibition of carrageenan-induced thermal hyperalgesia at 3 mg/kg, po administered 3.5 hrs after carrageenan challenge measured after 5 hrs; type: functional; procedure, shortened: as §2
Rattus norvegicus [4] = assay: Plasma concentration in Sprague-Dawley rat carrageenan-induced thermal hyperalgesia model at 1 mg/kg, po; type: ADME, organism-based; parameters: dose 1 mg/kg, route oral; conditions: in vivo
Procedure, shortened: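 Plasma sampled immediately after the carrageenan thermal hyperalgesia experiment, following oral dosing as a suspension in 0.5% methocel.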

Rattus norvegicus [5] = assay: Plasma concentration in Sprague-Dawley rat carrageenan-induced thermal hyperalgesia model at 3 mg/kg, po; type: ADME, organism-based; parameters: dose 3 mg/kg, route oral; conditions: in vivo
Procedure, shortened: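 Rats given compound orally as a suspension in 0.5% methocel in the carrageenan-induced thermal hyperalgesia model. Plasma sampled immediately after the CITH experiment.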

[6] = Half life in rat at 1 mg/kg, iv; type: ADME, organism-based; parameters: dose 1 mg/kg, route intravenous; conditions: in vivo
Procedure, shortened: (§3)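 IV PK at 1 mg/kg, given as a solution in 3:1 PEG300:water. Plasma half-life, clearance and volume of distribution derived.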

[7] = AUC (0 to 24 hrs) in rat at 100 mg/kg, po; type: ADME, organism-based; parameters: time < 24 hr, dose 100 mg/kg, route oral; conditions: plasma
Procedure, shortened: (§4)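 Oral PK at the dose in the line, given as a suspension in 0.5% methocel. […] Reported as mean ± error.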

[8] = Cmax in dog at 1 mg/kg, po; type: ADME, organism-based, Canis lupus familiaris; parameters: dose 1 mg/kg, route oral; conditions: in vivo; procedure, shortened: as §4
[9] = AUC (0 to 24 hrs) in dog at 10 mg/kg, po; type: ADME, organism-based, Canis lupus familiaris; parameters: time < 24 hr, dose 10 mg/kg, route oral; conditions: plasma; procedure, shortened: as §4
[10] = Half life in rhesus monkey at 1 mg/kg, iv; type: ADME, organism-based, Macaca mulatta; parameters: dose 1 mg/kg, route intravenous; conditions: in vivo; procedure, shortened: as §3
[11] = Clearance in rhesus monkey at 1 mg/kg, iv; type: ADME, organism-based, Macaca mulatta; parameters: dose 1 mg/kg, route intravenous; conditions: in vivo; procedure, shortened: as §3
[12] = Volume of distribution in rhesus monkey at 1 mg/kg, iv; type: ADME, organism-based, Macaca mulatta; parameters: dose 1 mg/kg, route intravenous; conditions: in vivo
Procedure, shortened: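 Intravenous dose of 1 mg/kg given as a solution in 3:1 PEG300:water to rat, dog or rhesus monkey. Plasma PK parameters (T1/2, clearance, Vd) derived.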

[13] = biological target: Voltage-gated inwardly rectifying potassium channel KCNH2 (Homo sapiens, UniProt Q12809); assay: Inhibition of human hERG
Sequence of Voltage-gated inwardly rectifying potassium channel KCNH2 (Q12809 whole entry): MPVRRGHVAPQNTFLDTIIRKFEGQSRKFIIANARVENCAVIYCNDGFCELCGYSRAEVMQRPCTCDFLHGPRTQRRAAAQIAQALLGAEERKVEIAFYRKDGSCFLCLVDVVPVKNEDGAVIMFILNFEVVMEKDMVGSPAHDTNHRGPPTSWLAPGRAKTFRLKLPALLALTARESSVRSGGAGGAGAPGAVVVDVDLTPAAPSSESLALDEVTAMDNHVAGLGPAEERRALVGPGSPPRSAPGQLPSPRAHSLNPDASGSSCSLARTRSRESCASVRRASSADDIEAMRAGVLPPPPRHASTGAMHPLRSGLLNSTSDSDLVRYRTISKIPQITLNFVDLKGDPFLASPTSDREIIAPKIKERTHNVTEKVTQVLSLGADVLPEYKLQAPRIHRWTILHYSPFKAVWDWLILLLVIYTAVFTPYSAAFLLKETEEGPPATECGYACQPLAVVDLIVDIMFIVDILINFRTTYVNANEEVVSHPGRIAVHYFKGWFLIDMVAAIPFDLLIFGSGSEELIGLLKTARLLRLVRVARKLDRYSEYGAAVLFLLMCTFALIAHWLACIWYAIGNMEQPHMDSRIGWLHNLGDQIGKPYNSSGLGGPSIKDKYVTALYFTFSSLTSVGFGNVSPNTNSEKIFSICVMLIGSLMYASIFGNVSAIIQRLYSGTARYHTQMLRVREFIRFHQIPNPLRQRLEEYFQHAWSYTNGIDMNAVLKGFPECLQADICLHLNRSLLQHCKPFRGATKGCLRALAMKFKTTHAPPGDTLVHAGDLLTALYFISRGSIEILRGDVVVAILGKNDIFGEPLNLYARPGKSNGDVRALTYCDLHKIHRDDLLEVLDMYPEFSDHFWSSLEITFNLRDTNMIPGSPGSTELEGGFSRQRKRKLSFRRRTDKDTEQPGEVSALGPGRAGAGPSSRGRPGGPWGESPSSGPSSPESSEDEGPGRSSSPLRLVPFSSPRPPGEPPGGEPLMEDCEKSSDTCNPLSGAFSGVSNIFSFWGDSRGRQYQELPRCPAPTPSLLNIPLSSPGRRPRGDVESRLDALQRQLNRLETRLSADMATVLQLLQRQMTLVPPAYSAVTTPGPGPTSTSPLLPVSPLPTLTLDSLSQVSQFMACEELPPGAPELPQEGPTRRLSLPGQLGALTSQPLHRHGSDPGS

[14] = biological target: T1, Amine oxidase [flavin-containing] A (Homo sapiens, UniProt P21397); assay: Inhibition of MAOA
T1 sequence (P21397 whole entry): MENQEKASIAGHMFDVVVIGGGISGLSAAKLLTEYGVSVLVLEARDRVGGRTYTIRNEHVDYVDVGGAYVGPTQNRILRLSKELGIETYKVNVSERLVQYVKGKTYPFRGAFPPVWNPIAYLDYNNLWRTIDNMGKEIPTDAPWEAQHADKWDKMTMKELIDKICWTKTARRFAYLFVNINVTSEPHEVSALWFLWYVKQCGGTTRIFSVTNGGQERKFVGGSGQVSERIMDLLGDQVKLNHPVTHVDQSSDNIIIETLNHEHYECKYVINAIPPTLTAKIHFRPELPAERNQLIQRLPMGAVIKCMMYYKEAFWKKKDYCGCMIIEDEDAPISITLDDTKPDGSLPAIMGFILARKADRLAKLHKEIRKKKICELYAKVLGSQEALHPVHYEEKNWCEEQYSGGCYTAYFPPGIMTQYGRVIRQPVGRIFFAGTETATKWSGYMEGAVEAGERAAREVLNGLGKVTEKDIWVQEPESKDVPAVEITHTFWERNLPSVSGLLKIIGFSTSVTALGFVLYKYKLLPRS
Procedure, shortened: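 Off-target panel of more than 160 receptors, ion channels, transporters and kinases, which included MAO.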

Rattus norvegicus [15] = assay: Antiinflammatory activity in rat assessed as inhibition of complete Freund's adjuvant-induced hind paw edema at 10 mg/kg, po administered 1 day after complete Freund's adjuvant challenge QD for 3 consecutive days measured at 2 hrs post dose on day 1; type: functional
Procedure, shortened: (§5)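 CFA 200 µL injected intraplantar into the left hind paw. From the next day, 1, 3 or 10 mg/kg po once daily for 3 days as a suspension in 0.5% methocel.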

[16] = Plasma concentration in rat complete Freund's adjuvant-induced inflammation model at 1 mg/kg, po at 2 hrs on third day; type: ADME, organism-based; parameters: dose 1 mg/kg, route oral; procedure, shortened: as §1
[17] = Plasma concentration in rat complete Freund's adjuvant-induced inflammation model at 10 mg/kg, po at 2 hrs on third day; type: ADME, organism-based; parameters: dose 10 mg/kg, route oral; procedure, shortened: as §1
Rattus norvegicus [18] = assay: Antiinflammatory activity in po dosed rat assessed as inhibition of complete Freund's adjuvant-induced hind paw edema administered 1 day after complete Freund's adjuvant challenge QD for 3 consecutive days measured at 2 hrs post dose on day 1; type: functional, organism-based; procedure, shortened: as §5
Rattus norvegicus [19] = assay: Antiinflammatory activity in rat assessed as inhibition of complete Freund's adjuvant-induced hind paw edema at 1 mg/kg, po administered 1 day after complete Freund's adjuvant challenge QD for 3 consecutive days measured at 24 hrs post dose on day 3; type: functional; procedure, shortened: as §5
Rattus norvegicus [20] = assay: Antiinflammatory activity in rat assessed as inhibition of complete Freund's adjuvant-induced hind paw edema at 3 mg/kg, po administered 1 day after complete Freund's adjuvant challenge QD for 3 consecutive days measured at 24 hrs post dose on day 3; type: functional; procedure, shortened: as §5
Rattus norvegicus [21] = assay: Antiinflammatory activity in rat assessed as inhibition of complete Freund's adjuvant-induced hind paw edema at 10 mg/kg, po administered 1 day after complete Freund's adjuvant challenge QD for 3 consecutive days measured at 24 hrs post dose on day 3; type: functional; procedure, shortened: as §5
Canis familiaris = organism: Canis familiaris; assay: Cardiotoxicity in dog assessed as effect on ECG intervals at plasma concentration of up to 24 uM; type: toxicity, organism-based, Canis lupus familiaris
[22] = biological target: Transient receptor potential cation channel subfamily V member 1 (Rattus norvegicus, UniProt O35433); assay: Antagonist activity at Sprague-Dawley rat dorsal root ganglion TRPV1 assessed as inhibition of pH-induced receptor activation; type: functional, tissue-based
Sequence of Transient receptor potential cation channel subfamily V member 1 (O35433 whole entry): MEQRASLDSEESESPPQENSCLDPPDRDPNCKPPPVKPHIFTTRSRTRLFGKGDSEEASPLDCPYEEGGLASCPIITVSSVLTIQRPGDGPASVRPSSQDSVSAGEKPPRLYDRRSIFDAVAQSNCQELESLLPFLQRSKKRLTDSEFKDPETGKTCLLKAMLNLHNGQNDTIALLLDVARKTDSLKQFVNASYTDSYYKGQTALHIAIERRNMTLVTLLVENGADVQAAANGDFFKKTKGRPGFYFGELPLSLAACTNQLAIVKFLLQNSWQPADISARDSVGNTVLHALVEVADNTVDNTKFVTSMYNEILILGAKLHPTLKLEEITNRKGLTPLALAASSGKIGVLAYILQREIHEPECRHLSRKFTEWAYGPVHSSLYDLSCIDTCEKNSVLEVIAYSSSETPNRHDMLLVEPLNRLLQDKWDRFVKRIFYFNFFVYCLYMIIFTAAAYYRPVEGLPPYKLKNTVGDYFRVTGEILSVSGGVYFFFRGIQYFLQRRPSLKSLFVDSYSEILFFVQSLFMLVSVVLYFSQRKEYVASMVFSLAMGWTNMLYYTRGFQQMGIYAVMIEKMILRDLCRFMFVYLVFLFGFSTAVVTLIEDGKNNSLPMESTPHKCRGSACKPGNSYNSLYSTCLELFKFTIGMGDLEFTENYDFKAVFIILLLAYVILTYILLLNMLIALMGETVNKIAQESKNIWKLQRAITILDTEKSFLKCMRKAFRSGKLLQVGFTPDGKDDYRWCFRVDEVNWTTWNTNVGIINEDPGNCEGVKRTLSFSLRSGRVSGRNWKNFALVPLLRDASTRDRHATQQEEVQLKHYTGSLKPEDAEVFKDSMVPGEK
Procedure, shortened: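 Rat TRPV1 activated by low pH (5.0–5.5); inhibition measured and IC50 given as the mean of ≥3 experiments.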

Liver microsomes = assay: Metabolic stability in human liver microsomes assessed per mg of protein after 1 hr
Plasma = assay: Covalent protein binding in rat assessed per mg of protein at 8.1 mg/kg, po after 2 to 24 hrs; conditions: in vivo
Rattus norvegicus [23] = assay: Antiinflammatory activity in rat assessed as reversal of complete Freund's adjuvant-induced mechanical hyperalgesia at 1 to 10 mg/kg, po administered 1 day after complete Freund's adjuvant challenge QD for 3 consecutive days measured at 24 hrs post dose on day 2
Rattus norvegicus [24] = assay: Antihyperalgesic activity in rat assessed as inhibition of complete Freund's adjuvant-induced mechanical hyperalgesia measured as differential weight bearing at 1 mg/kg, po administered 1 day after complete Freund's adjuvant challenge QD for 3 consecutive days measured at 2 hrs post dose on day 1

concentration at 2 h [1]: 270 nM
concentration (Rattus norvegicus [4]): 240 nM
concentration (Rattus norvegicus [5]): 1090 nM
half-life [6]: 2.3 h
AUC(0-t) at 24 h [7]: 268 µM·h
Cmax [8]: 500 nM
AUC(0-t) at 24 h [9]: 68 µM·h
half-life [10]: 4.4 h
clearance [11]: 2.8 mL/min/kg
Vd [12]: 1 L/kg
pIC50 [14]: 5.62
concentration at 2 h [16]: 350 nM
concentration at 2 h [17]: 4240 nM
pIC50 [22]: 8.89
Stability (Liver microsomes): 8 pmol
covalent protein binding (Plasma): < 10 pmol/mg
Compound: NC(=O)c1cnc(-c2cnc3c(Nc4ccc(C(F)(F)F)cn4)ccnc3n2)c(C(F)(F)F)c1
inhibition in vivo at 1 mg/kg (Rattus norvegicus [2]): 49%
inhibition in vivo at 3 mg/kg (Rattus norvegicus [3]): 74%
pIC50 [13]: 5.23
inhibition in vivo at 10 mg/kg (Rattus norvegicus [15]): 85%
Activity (Rattus norvegicus [18]): Dose-dependent effect
inhibition in vivo at 1 mg/kg (Rattus norvegicus [19]): 42%
inhibition in vivo at 3 mg/kg (Rattus norvegicus [20]): 64%
inhibition in vivo at 10 mg/kg (Rattus norvegicus [21]): 70%
Activity (Canis familiaris): Non-toxic
inhibition (Rattus norvegicus [23]): Active
inhibition in vivo at 1 mg/kg (Rattus norvegicus [24]): 39%
